The record followed here is ChEMBL document CHEMBL5325503, “Structure Guided Design, Synthesis, and Biological Evaluation of Oxetane-Containing Indole Analogues” (Bioorg Med Chem, 2023).

The structures appear in SMILES notation. Calls of active or inactive are those of the source. The calls are words filed in the database; no cut-off is given here. Where only a bound is given, the exact number is not on record here.

Test [1] relates to PANC-1. Put plainly: Inhibition of cell migration in human PANC-1 cells at 0.5 uM incubated for 1 to 40 hrs by scratch wound healing assay. It counts as functional, cell-based. Particulars: time 1-40 hrs. Summed up: (§1)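 About 1 × 10^5 cells seeded per well of a 6-well plate in DMEM with 10% heat-inactivated FBS and 30 μg/mL gentamicin at 37 °C, 5% CO2. Grown to 70–80% confluency, scratched with a 10 μL pipette tip, medium replaced. Two wells per condition at 0.5 or 1 μM, DMSO ≤0.2% final, with two control wells. Gap imaged by automated microscopy (4X) over 48 h.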

Test [2] has as its system MCF7. Put plainly: Cytotoxicity against human MCF7 cells assessed as inhibition of cell growth incubated for 96 hrs by SRB assay. Particulars: MCF7, 96 h. (In general: In SRB staining, fixed cells bind dye roughly in proportion to their protein.)
Test [3] deals with PANC-1. As to the kind of experiment: Inhibition of cell migration in human PANC-1 cells at 1 uM incubated at 40 hrs by scratch wound healing assay. The test is classed as functional, cell-based. Summed up:
as §1

Test [4] deals with Tubulin (Bos taurus, UniProt Q6B856+Q862L2+Q862F3). Put plainly: Inhibition of bovine brain tubulin polymerization preincubated for 15 mins followed by GTP addition and measured after 20 mins by turbidimetric analysis. Summed up:
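Mixtures (0.25 mL final) held 10 μM (1 mg/mL) bovine brain tubulin, 0.8 M monosodium glutamate pH 6.6, 4% DMSO and compound. Preincubated 15 min at 30 °C without GTP, chilled to 0 °C, then GTP added to 0.1 mM final. Warmed to 30 °C, turbidity followed at 350 nm for 20 min. IC50 = concentration halving polymerization extent at 20 min.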

In test [5] the test system is PANC-1. As to the kind of experiment: Cytotoxicity against human PANC-1 cells assessed as inhibition of cell growth incubated for 48 hrs by SRB assay. It counts as functional, cell-based. Particulars: PANC-1, 48 h. The essentials:
(§2)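 Seeded at 12,000 cells/well in triplicate and grown 24 h at 37 °C, 5% CO2 in high-glucose DMEM with 10% FBS and 30 μg/mL gentamicin. Serial dilutions in medium from 10 mg/mL DMSO stocks, 48 h exposure. Fixed with TCA (6% final), SRB-stained, dye solubilized in 10 mM Tris, A530.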

Test [6] deals with MDA-MB-231. As to the kind of experiment: Cytotoxicity against human MDA-MB-231 cells assessed as inhibition of cell growth incubated for 48 hrs by SRB assay. The test is classed as functional, cell-based. Particulars: MDA-MB-231, 48 h. The essentials: as §2
In test [7] the test system is PANC-1. Put plainly: Inhibition of cell migration in human PANC-1 cells at 0.5 to 1 uM incubated for 48 hrs by scratch wound healing assay. The test is classed as functional, cell-based. Particulars: dose 0.5-1 µM. Summed up: as §1
In test [8] the test system is MCF7. Put plainly: Cytotoxicity against human MCF7 cells assessed as inhibition of cell growth incubated for 48 hrs by SRB assay. The test is classed as functional, cell-based. The conditions noted are these: MCF7, 48 h.

As usually defined, the IC50 is the concentration that inhibits the measured activity by half. For the molecule `COc1cc(C2(c3c(-c4ccccc4)[nH]c4c(OC)cccc34)COC2)cc(OC)c1OC`, the inhibition entry in test [1], in test [3] and in test [7] was “Active” in each case. Moreover, the IC50 in test [2] was 780 nM; in test [4], more than 20000 nM; in test [5] it was 440 nM; in test [6], 3000 nM.
For the molecule `COc1cc(C2(c3c(-c4ccc(C)cc4)[nH]c4cc(Br)ccc34)COC2)cc(OC)c1OC`, the results for the concentration for half-maximal inhibition (IC50) in test [2] and in test [4] were 1700 nM and more than 20000 nM, respectively.
On to `COc1cccc(-c2[nH]c3ccccc3c2C2(c3cc(OC)c(OC)c(OC)c3)COC2)c1`, for which the IC50 in test [2] is 4800 nM; in test [4], more than 20000 nM.
On to `COc1cc(C2(c3c(-c4ccc(C)cc4)[nH]c4ccccc34)COC2)cc(OC)c1OC`, for which the IC50 was more than 5000 nM in test [2] and more than 20000 nM in test [4].
As for `COc1cc(C2(c3c(-c4ccccc4)[nH]c4cc(Br)ccc34)COC2)cc(OC)c1OC`, the inhibition entry in test [1], in test [3] and in test [7] was “Active” in each case. Moreover, the IC50 in test [2] is 470 nM; in test [4], more than 20000 nM; in test [5], 430 nM; in test [6] it was 1900 nM.
`COc1ccc2[nH]c(-c3ccccc3)c(C3(c4cc(OC)c(OC)c(OC)c4)COC3)c2c1`: the IC50 in test [2] was 3200 nM; in test [4], more than 20000 nM.
`COc1cc(C2(c3c(-c4ccccc4)[nH]c4ccc(Br)cc34)COC2)cc(OC)c1OC`: the results for the IC50 in test [2] and in test [4] were 2200 nM and more than 20000 nM, respectively.
For `COc1ccc2c(C3(c4cc(OC)c(OC)c(OC)c4)COC3)c(-c3ccc(OC)c(O)c3)[nH]c2c1`, the IC50 in test [8] was 1600 nM; in test [4], more than 20000 nM.
As for `COc1cc(C2(c3c(-c4ccccc4)[nH]c4ccccc34)COC2)cc(OC)c1OC`, the IC50 was more than 5000 nM in test [2] and more than 20000 nM in test [4].
`COc1ccc(-c2[nH]c3cc(Cl)ccc3c2C2(c3cc(OC)c(OC)c(OC)c3)COC2)cc1`: the values for the IC50 in test [8] and in test [4] were 3700 nM and more than 20000 nM, respectively.
For the molecule `COc1cc(C2(c3c(-c4ccccc4)[nH]c4cc(Cl)ccc34)COC2)cc(OC)c1OC`, the IC50 in test [2] was 840 nM; in test [4] it was more than 20000 nM; in test [5], 1100 nM; in test [6], 2200 nM.
With `COc1cc(C2(c3c(-c4ccc(C)cc4)[nH]c4cc(Cl)ccc34)COC2)cc(OC)c1OC`, the IC50 in test [2] was 2700 nM; in test [4], more than 20000 nM.
Take `COc1ccc(-c2[nH]c3ccccc3c2C2(c3cc(OC)c(OC)c(OC)c3)COC2)cc1`: the IC50 is more than 5000 nM in test [2] and more than 20000 nM in test [4].
In the case of `COc1ccc2[nH]c(-c3ccc(C)cc3)c(C3(c4cc(OC)c(OC)c(OC)c4)COC3)c2c1`, the IC50 in test [2] was more than 5000 nM; in test [4] it was more than 20000 nM.
